ChEMBL document CHEMBL1156068, “Synthesis, pharmacological and antiviral activity of 1,3-thiazepine derivatives” (Eur J Med Chem, 2009)
Active and inactive are the calls of the source. The calls are words filed in the database; no cut-off is given here.

Key:
[1] = system: Vesicular stomatitis virus; assay: Antiviral activity against Vesicular stomatitis virus infected in african green monkey Vero76 cells after 2 days by plaque reduction assay; type: functional, organism-based; details: Vero 76
Mus musculus [2] = assay: Effect on amphetamine-induced hyperactivity in Swiss albino mouse at 5 mg/kg, sc administered 30 mins before amphetamine challenge; type: functional, organism-based; parameters: dose 5 mg/kg
Outline: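 Mice received compound i.p. (0.1 LD50, 0.5% methylcellulose suspension) 60 min before test. Amphetamine 5 mg kg-1 s.c. was given 30 min before test. Locomotion of single male Albino Swiss mice recorded in photoresistor actometers for 30 min. Vehicle controls. Student's t-test.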

Mus musculus [3] = assay: Depression of spontaneous locomotor activity in Swiss albino mouse at 0.05 times LD50, ip dose measured for 30 mins; type: functional, organism-based
Outline: (§1)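 Spontaneous locomotion of single male Albino Swiss mice recorded in photoresistor actometers for 30 min. Compound given i.p. at 0.05 or 0.1 LD50 as 0.5% methylcellulose suspension 60 min before test. Vehicle controls. Student's t-test.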

Mus musculus [4] = assay: Effect on motor coordination in Swiss albino mouse at 200 mg/kg, ip by rotarod test; type: ADME, organism-based; parameters: dose 200 mg/kg, route intraperitoneal; details: in vivo
Mus musculus [5] = assay: Effect on motor coordination in Swiss albino mouse at 200 mg/kg, ip by chimney test; type: ADME, organism-based; parameters: dose 200 mg/kg, route intraperitoneal; details: in vivo
Mus musculus [6] = organism: Mus musculus; assay: Decrease in body temperature in normothermic Swiss albino mouse within 60 to 120 mins; type: ADME, organism-based; details: in vivo
Mus musculus [7] = assay: Effect on pentylenetetrazole-induced clonic seizures in Swiss albino mouse at 200 mg/kg, ip; type: functional, organism-based; parameters: dose 200 mg/kg
Outline: (§2)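 Mice pretreated i.p. with compound (200 mg kg-1, 0.5% methylcellulose suspension, 60 min), then pentylenetetrazole 110 mg kg-1 s.c. Scored as number of mice with clonic seizures, tonic convulsions, and deaths. Chi-square test with Yates correction.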

[8] = system: Respiratory syncytial virus; assay: Antiviral activity against Respiratory syncytial virus infected in african green monkey Vero76 cells after 5 days by plaque reduction assay; type: functional, organism-based; details: Vero 76
Outline: (§3)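 Vero 76 monolayers (2×10^5 cells/well, overnight) infected to give 50–100 PFU/well. Unadsorbed virus removed, then DMEM with 1% FCS, 0.75% methylcellulose and serial compound dilutions added. Incubated at 37 °C for 3 days (CVB-2, HSV-1) or 5 days (RSV). Fixed and stained with 50% ethanol/0.8% crystal violet in PBS; plaques counted.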

[9] = system: Mammalian orthoreovirus 1; assay: Antiviral activity against Reo virus type-1 infected in BHK-21 cells assessed as protection against virus induced cytopathogenicity after 3 to 4 days by MTT assay; type: functional, organism-based
Outline: (§4)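 Monolayers were grown overnight at 37 °C, 5% CO2: MDBK at 3×10^4 cells/well, BHK at 5×10^4 cells/well. Cells infected at m.o.i. 0.01. After 1 h, serial compound dilutions added in MEM with 1% FCS. Viability read by MTT after 3–4 days at 37 °C. EC50 is the concentration giving 50% protection from cytopathogenicity.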

Mus musculus [10] = organism: Mus musculus; assay: Decrease in body temperature in normothermic Swiss albino mouse within 30 to 90 mins; type: ADME, organism-based; details: in vivo
Yellow fever virus = assay: Antiviral activity against Yellow fever virus infected in BHK-21 cells assessed as protection against virus induced cytopathogenicity after 3 to 4 days by MTT assay; type: functional, organism-based
Outline: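 BHK cells were seeded at 5 × 10^4 per well and grown overnight to monolayers, then infected at m.o.i. 0.01 in serum-free medium. One hour later, MEM Earle's with 1% FCS (final) and serial compound dilutions were added. After 3–4 days at 37 °C, viability was read by MTT. EC50 is the concentration giving 50% protection from virus-induced cytopathogenicity.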

Vaccinia virus = assay: Antiviral activity against Vaccinia virus infected in african green monkey Vero76 cells after 3 days by plaque reduction assay; type: functional, organism-based; details: Orthopoxvirus vaccinia; Vero 76
Coxsackievirus B2 = assay: Antiviral activity against Coxsackie virus B2 infected in african green monkey Vero76 cells after 3 days by plaque reduction assay; type: functional, organism-based; details: Vero 76; outline: as §3
[11] = system: Bovine viral diarrhea virus 1; assay: Antiviral activity against Bovine viral diarrhea virus infected in MDBK cells assessed as protection against virus induced cytopathogenicity after 3 to 4 days by MTT assay; type: functional, organism-based; outline: as §4
Mus musculus [12] = assay: Effect on pentylenetetrazole-induced tonic convulsion in Swiss albino mouse at 200 mg/kg, ip; type: functional, organism-based; parameters: dose 200 mg/kg; outline: as §2
Mus musculus [13] = assay: Acute toxicity in ip dosed Swiss albino mouse assessed as mortality within 48 hrs; type: organism-based; details: in vivo
Outline: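 Male Albino Swiss mice (18–30 g) received compound i.p. as a suspension in 0.5% aqueous methylcellulose, 10 mL kg-1. LD50 was calculated by the Litchfield–Wilcoxon method from mortality within 48 h.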

Mus musculus [14] = assay: Antinociceptive activity in Swiss albino mouse assessed as protection against acetic acid-induced abdominal constriction at 200 mg/kg, ip measured for 10 mins by writhing test; type: functional, organism-based; parameters: dose 200 mg/kg; details: Abdomen
Human alphaherpesvirus 1 = assay: Antiviral activity against HSV1 infected in african green monkey Vero76 cells after 3 days by plaque reduction assay; type: functional, organism-based; details: Vero 76; outline: as §3
Mus musculus [15] = assay: Decrease in 5-hydroxytryptophan-induced head twitch in Swiss albino mouse at 200 mg/kg, ip measured for 6 two mins interval; type: functional, organism-based; parameters: dose 200 mg/kg
Mus musculus [16] = assay: Depression of spontaneous locomotor activity in Swiss albino mouse at 0.1 times LD50, ip dose measured for 30 mins; type: functional, organism-based; outline: as §1
Poliovirus 1 = assay: Antiviral activity against Poliovirus type 1 Sabin infected in african green monkey Vero76 cells after 2 days by plaque reduction assay; type: functional, cell-based; details: Vero 76
[17] = system: Human immunodeficiency virus 1; assay: Antiviral activity against wild type HIV1 3B infected in human MT4 cells assessed as protection against virus induced cytopathogenicity after 4 days by MTT assay; type: functional, organism-based; details: Human immunodeficiency virus 1, 3B, MT4, 96 h
Outline: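 MT-4 cells (1×10^4/well) in RPMI with serial compound dilutions were infected with HIV-1 (100 CCID50; m.o.i. 0.01). After 4 days, viability was measured by MTT. EC50 is the concentration giving 50% protection from virus-induced cytopathogenicity. Compounds were prepared as 100 mM DMSO stocks diluted in medium.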

[18] = Cytotoxicity against human MT4 cells assessed as reduction of cell viability after 96 hrs by MTT assay; type: cell-based
Outline: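 Exponentially growing, mock-infected MT-4 cells were seeded at 1×10^5 cells mL-1 in RPMI-1640 with 10% FCS and penicillin/streptomycin, with serial compound dilutions. Incubated 96 h at 37 °C, 5% CO2, then viability read by MTT. CC50 is the concentration reducing viability by 50%.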

Compound	Activity [1]	Activity [8]	Activity [9]	Activity (Yellow fever virus)	Activity (Vaccinia virus)	Activity (Coxsackievirus B2)	Activity [11]	Activity (Human alphaherpesvirus 1)	Activity (Poliovirus 1)	EC50 [17]	CC50 at 96 h [18]	also measured
CC1=CC2C(C(C)C)CC1C1C(=O)N(N3CCCCS/C3=N\c3ccc(C)cc3)C(=O)C21 (stereo not drawn)	inactive	inactive	inactive	inactive	inactive	inactive	inactive	inactive	inactive	–	–	Activity (Mus musculus [2]): inactive; Activity (Mus musculus [3]): inactive; Activity (Mus musculus [4]): Non-toxic; Activity (Mus musculus [5]): Non-toxic; Activity (Mus musculus [6]): Toxic; Activity (Mus musculus [7]): inactive; Activity (Mus musculus [10]): Toxic; Activity (Mus musculus [12]): inactive; Activity (Mus musculus [13]): Active; Activity (Mus musculus [14]): inactive; Activity (Mus musculus [15]): inactive; Activity (Mus musculus [16]): Active
CC(C)C12C=CC(C)(CC1)C1C(=O)N(N3CCCCS/C3=N\Cc3ccccc3)C(=O)C12 (stereo not drawn)	inactive	inactive	inactive	inactive	inactive	inactive	inactive	inactive	inactive	> 100 µM	> 100 µM	–
C=CCNC(=S)NN1C(=O)C2C3CC(C(C)C)C(C=C3C)C2C1=O (stereo not drawn)	inactive	inactive	inactive	inactive	inactive	inactive	inactive	inactive	inactive	> 100 µM	> 100 µM	–
CC1=CC2C(C(C)C)CC1C1C(=O)N(N3CCCCS/C3=N\c3ccc(I)cc3)C(=O)C21 (stereo not drawn)	inactive	inactive	inactive	inactive	inactive	inactive	inactive	inactive	inactive	> 22 µM	22 µM	–
C=CC/N=C1\SCCCCN1N1C(=O)C2C(C1=O)C1(C(C)C)C=CC2(C)CC1 (stereo not drawn)	inactive	inactive	inactive	inactive	inactive	inactive	inactive	inactive	inactive	> 58 µM	58 µM	–
CC(C)C12C=CC(C)(CC1)C1C(=O)N(NC(=S)Nc3ccc(I)cc3)C(=O)C12 (stereo not drawn)	inactive	inactive	inactive	inactive	inactive	inactive	inactive	inactive	inactive	> 100 µM	> 100 µM	–
CC(C)C12C=CC(C)(CC1)C1C(=O)N(N3CCCCS/C3=N\c3ccc(Cl)cc3)C(=O)C12 (stereo not drawn)	inactive	inactive	inactive	inactive	inactive	inactive	inactive	inactive	inactive	> 32 µM	32 µM	–
CC1=CC2C(C(C)C)CC1C1C(=O)N(NC(=S)Nc3ccc(Cl)c(Cl)c3)C(=O)C21 (stereo not drawn)	inactive	inactive	inactive	inactive	inactive	inactive	inactive	inactive	inactive	> 41 µM	41 µM	–
CC(C)C12C=CC(C)(CC1)C1C(=O)N(N3CCCCS/C3=N\c3ccc(Cl)c(Cl)c3)C(=O)C12 (stereo not drawn)	inactive	inactive	inactive	inactive	inactive	inactive	inactive	inactive	inactive	> 100 µM	> 100 µM	Activity (Mus musculus [2]): inactive; Activity (Mus musculus [3]): inactive; Activity (Mus musculus [4]): Non-toxic; Activity (Mus musculus [5]): Non-toxic; Activity (Mus musculus [6]): Toxic; Activity (Mus musculus [7]): inactive; Activity (Mus musculus [10]): Toxic; Activity (Mus musculus [12]): inactive; Activity (Mus musculus [13]): Active; Activity (Mus musculus [14]): inactive; Activity (Mus musculus [15]): Active; Activity (Mus musculus [16]): Active
C=CC/N=C1\SCCCCN1N1C(=O)C2C3CC(C(C)C)C(C=C3C)C2C1=O (stereo not drawn)	inactive	inactive	inactive	inactive	inactive	inactive	inactive	inactive	inactive	> 59 µM	59 µM	–
CC1=CC2C(C(C)C)CC1C1C(=O)N(NC(=S)Nc3ccc(F)cc3)C(=O)C21 (stereo not drawn)	inactive	inactive	inactive	inactive	inactive	inactive	inactive	inactive	inactive	> 69 µM	69 µM	–
